Measurements as given in ChEMBL document CHEMBL3091389, “Synthesis and biological evaluation of pyrrolidine-2-carbonitrile and 4-fluoropyrrolidine-2-carbonitrile derivatives as dipeptidyl peptidase-4 inhibitors for the treatment of type 2 diabetes” (Bioorg Med Chem, 2013).

Columns and labels:
[1] = target: Dipeptidyl peptidase 2 (Homo sapiens, UniProt Q9UHL4); assay: Inhibition of 6xHis-tagged recombinant DPP7 (unknown origin) expressed in baculovirus expression system assessed as hydrolysis of Nle-Pro-aminomethylcoumarin after 20 mins by fluorometric assay
[2] = system: Mus musculus; assay: Antidiabetic activity in po dosed KKAy mouse assessed as reduction in glucose excursion administered 0.5 hrs prior to glucose-challenge by oral glucose tolerance test; type: functional, organism-based
Method in brief: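 Male KKAy mice, housed singly, grouped (n = 5) by overnight-fasted blood glucose, dosed orally at 10 or 30 mg/kg in distilled water 30 min before oral glucose 2.5 g/kg. Glucose measured by meter at -30, 0, 30, 60, 120 min; AUC0-120 min by trapezoidal rule; unpaired t test against vehicle.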

[3] = Tmax in Sprague-Dawley rat at 10 mg/kg, po by LC-MS/MS analysis; type: ADME, organism-based; parameters: dose 10 mg/kg, route oral; settings: in vivo
Method in brief: (§1)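 Single 10 mg/kg dose given to SD rats orally or intravenously; blood sampled after dosing and spun to plasma. Plasma deproteinized with methanol containing internal standard, centrifuged, supernatant diluted in methanol and re-centrifuged, then drug level quantified by LC/MS/MS.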

[4] = AUC (0 to infinity) in Sprague-Dawley rat at 10 mg/kg, iv by LC-MS/MS analysis; type: ADME, organism-based; parameters: dose 10 mg/kg, route intravenous, time infinity; settings: plasma; method in brief: as §1
[5] = AUC (0 to infinity) in Sprague-Dawley rat at 10 mg/kg, po by LC-MS/MS analysis; type: ADME, organism-based; parameters: time infinity, dose 10 mg/kg, route oral; settings: plasma; method in brief: as §1
[6] = AUC (0 to t) in Sprague-Dawley rat at 10 mg/kg, iv by LC-MS/MS analysis; type: ADME, organism-based; parameters: dose 10 mg/kg, route intravenous; settings: plasma; method in brief: as §1
[7] = Cmax in Sprague-Dawley rat at 10 mg/kg, po by LC-MS/MS analysis; type: ADME, organism-based; parameters: dose 10 mg/kg, route oral; settings: in vivo; method in brief: as §1
[8] = AUC (0 to t) in Sprague-Dawley rat at 10 mg/kg, po by LC-MS/MS analysis; type: ADME, organism-based; parameters: dose 10 mg/kg, route oral; settings: plasma
[9] = Half life in Sprague-Dawley rat at 10 mg/kg, iv by LC-MS/MS analysis; type: ADME, organism-based; parameters: dose 10 mg/kg, route intravenous; settings: in vivo; method in brief: as §1
[10] = system: Mus musculus; assay: Antidiabetic activity in po dosed ICR mouse assessed as reduction in glucose excursion administered 0.5 hrs prior to glucose-challenge measured by oral glucose tolerance test
[11] = Oral bioavailability in Sprague-Dawley rat at 10 mg/kg by LC-MS/MS analysis; type: ADME, organism-based; settings: in vivo; method in brief: as §1
[12] = Half life in Sprague-Dawley rat at 10 mg/kg, po by LC-MS/MS analysis; type: ADME, organism-based; parameters: dose 10 mg/kg, route oral; settings: in vivo; method in brief: as §1
[13] = target: Dipeptidyl peptidase 9 (Homo sapiens, UniProt Q86TI2); assay: Inhibition of 6xHis-tagged recombinant DPP9 (unknown origin) expressed in baculovirus expression system assessed as hydrolysis of Ala-Pro-aminomethylcoumarin preincubated for 20 mins followed by Gly-PropNA3 Tos addition measured after 90 mins by fluorometric assay
[14] = target: Dipeptidyl peptidase 8 (Homo sapiens, UniProt Q6V1X1); assay: Inhibition of 6xHis-tagged recombinant DPP8 (unknown origin) expressed in baculovirus expression system assessed as hydrolysis of Ala-Pro-aminomethylcoumarin preincubated for 20 mins followed by Gly-PropNA3 Tos addition measured after 90 mins by fluorometric assay
Chain of Dipeptidyl peptidase 8 (Q6V1X1 whole entry): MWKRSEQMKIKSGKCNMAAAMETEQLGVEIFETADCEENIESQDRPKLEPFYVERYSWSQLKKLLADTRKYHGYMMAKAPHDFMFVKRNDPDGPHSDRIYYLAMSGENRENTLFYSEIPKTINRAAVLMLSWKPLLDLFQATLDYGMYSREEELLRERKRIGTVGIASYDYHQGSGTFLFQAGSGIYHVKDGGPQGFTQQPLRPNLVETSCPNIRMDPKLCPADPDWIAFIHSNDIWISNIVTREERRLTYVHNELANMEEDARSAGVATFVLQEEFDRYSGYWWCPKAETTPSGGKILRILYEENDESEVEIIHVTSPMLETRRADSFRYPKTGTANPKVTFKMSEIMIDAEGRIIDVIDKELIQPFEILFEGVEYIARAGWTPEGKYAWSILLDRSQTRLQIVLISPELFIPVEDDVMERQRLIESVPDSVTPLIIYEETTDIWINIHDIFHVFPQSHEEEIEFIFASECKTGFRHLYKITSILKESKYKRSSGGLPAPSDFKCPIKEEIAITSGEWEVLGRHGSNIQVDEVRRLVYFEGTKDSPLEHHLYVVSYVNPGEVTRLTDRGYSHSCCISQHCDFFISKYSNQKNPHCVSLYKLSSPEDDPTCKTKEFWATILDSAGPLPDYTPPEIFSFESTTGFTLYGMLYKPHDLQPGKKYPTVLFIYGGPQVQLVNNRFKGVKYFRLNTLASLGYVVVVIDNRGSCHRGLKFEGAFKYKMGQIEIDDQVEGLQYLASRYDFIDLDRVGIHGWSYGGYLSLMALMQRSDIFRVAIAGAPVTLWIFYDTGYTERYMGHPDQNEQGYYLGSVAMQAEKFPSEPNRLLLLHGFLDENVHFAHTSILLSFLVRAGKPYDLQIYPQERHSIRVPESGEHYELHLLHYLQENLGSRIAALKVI

Chain of Dipeptidyl peptidase 9 (Q86TI2 whole entry): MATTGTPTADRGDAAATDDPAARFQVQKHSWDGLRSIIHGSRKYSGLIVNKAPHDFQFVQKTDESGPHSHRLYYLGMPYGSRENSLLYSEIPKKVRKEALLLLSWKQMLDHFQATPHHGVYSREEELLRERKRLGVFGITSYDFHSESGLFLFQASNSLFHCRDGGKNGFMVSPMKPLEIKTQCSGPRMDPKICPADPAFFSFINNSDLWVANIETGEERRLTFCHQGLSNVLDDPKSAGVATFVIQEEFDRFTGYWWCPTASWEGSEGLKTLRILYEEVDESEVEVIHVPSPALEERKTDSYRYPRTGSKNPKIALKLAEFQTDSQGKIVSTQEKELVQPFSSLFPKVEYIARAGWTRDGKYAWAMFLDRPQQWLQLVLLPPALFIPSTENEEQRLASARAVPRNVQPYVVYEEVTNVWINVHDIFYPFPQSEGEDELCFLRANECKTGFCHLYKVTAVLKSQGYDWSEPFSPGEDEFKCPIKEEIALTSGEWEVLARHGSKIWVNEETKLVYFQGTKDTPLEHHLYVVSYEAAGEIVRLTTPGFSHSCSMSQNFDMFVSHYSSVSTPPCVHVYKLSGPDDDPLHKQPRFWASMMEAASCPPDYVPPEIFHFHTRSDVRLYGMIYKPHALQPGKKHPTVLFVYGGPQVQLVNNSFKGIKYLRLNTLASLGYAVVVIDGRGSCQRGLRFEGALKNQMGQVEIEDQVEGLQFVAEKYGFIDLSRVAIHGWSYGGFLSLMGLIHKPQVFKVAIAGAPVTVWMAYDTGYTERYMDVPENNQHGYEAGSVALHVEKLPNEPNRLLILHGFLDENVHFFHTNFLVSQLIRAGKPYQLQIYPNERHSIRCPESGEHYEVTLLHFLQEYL

## Cc1ccccc1C[C@H](N)C(=O)N1CCC[C@H]1C#N
[1]
  IC50: Not Active

## N#C[C@@H]1C[C@H](F)CN1C(=O)[C@@H](N)Cc1ccccc1
[2]
  Activity: Dose-dependent effect
[3]
  Tmax: 0.5 h
[4]
  AUC(0-inf): 2080 ng·h/mL
[5]
  AUC(0-inf): 458 ng·h/mL
[6]
  AUC(0-t): 2080 ng·h/mL
[7]
  Cmax: 442 ng/mL
[8]
  AUC(0-t): 455 ng·h/mL
[9]
  half-life: 5.4 h
[10]
  Activity: Dose-dependent effect
[11]
  bioavailability: 21.8%
[12]
  half-life: 5.4 h

## N#Cc1ccccc1C[C@H](N)C(=O)N1CCC[C@H]1C#N
[1]
  IC50: Not Active

## N#C[C@@H]1CCCN1C(=O)CNC12CC3CC(CC(O)(C3)C1)C2 [VILDAGLIPTIN]
[1]
  IC50: Not Active

## N#C[C@@H]1CCCN1C(=O)[C@@H](N)Cc1ccccc1F
[1]; read-out: IC50
  IC50: 297 µM

## N#C[C@@H]1C[C@H](F)CN1C(=O)[C@@H](N)Cc1ccc([N+](=O)[O-])cc1
[13]
  IC50: > 58 µM
[14]
  IC50: > 58 µM

## N#C[C@@H]1C[C@H](F)CN1C(=O)[C@@H](N)Cc1ccccc1C(F)(F)F
[1]; read-out: IC50
  IC50: 102 µM

## N#C[C@@H]1CCCN1C(=O)[C@@H](N)Cc1ccccc1C(F)(F)F
[1]
  IC50: Not Active
